What all share (format): ADME
Data set [1] deals with T1, UDP-glucuronosyltransferase 2A1 (Homo sapiens, UniProt P0DTE4).
T1 sequence (P0DTE4 whole entry): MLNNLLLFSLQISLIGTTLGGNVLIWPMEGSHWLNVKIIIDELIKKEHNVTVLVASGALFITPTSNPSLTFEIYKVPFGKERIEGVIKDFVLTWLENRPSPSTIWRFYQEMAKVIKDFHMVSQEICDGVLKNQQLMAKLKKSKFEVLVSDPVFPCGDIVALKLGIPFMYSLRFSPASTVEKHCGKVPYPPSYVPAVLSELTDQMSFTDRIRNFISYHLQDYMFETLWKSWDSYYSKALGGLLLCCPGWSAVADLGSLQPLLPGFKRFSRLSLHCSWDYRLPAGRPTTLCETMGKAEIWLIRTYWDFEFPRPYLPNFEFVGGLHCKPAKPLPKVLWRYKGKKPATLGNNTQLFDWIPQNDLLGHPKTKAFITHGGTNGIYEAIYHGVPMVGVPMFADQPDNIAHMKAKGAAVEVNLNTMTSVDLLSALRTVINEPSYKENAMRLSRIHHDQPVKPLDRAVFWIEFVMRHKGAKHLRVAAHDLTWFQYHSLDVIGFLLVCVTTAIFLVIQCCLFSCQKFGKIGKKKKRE
The data set is described as follows: Drug metabolism assessed as recombinant human C-terminal His-tagged UGT2A1-mediated 13-epiestradiol-3-glucuronide/13-epiestradiol-17-glucuronide formation at 200 uM after 15 to 60 mins by HPLC analysis in presence of UDPGA. The conditions noted are these: recombinant enzyme. The method, boiled down: (§1)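 Screening at a single substrate concentration of 200 μM, in triplicate. The reaction used 5 or 50 µg of UGT-enriched insect cell membranes in 50 mM phosphate pH 7.4 with 10 mM MgCl₂ and 5 mM UDPGA, 10% final DMSO. Incubation was 15–60 min at 37°C. Perchloric acid stopped the reaction and supernatants were analysed by HPLC. Controls lacked UDPGA. Rates were normalized to relative UGT expression level.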

The target in data set [2] is T2, UDP-glucuronosyltransferase 1A1 (Homo sapiens, UniProt P22309).
T2 sequence (P22309 whole entry): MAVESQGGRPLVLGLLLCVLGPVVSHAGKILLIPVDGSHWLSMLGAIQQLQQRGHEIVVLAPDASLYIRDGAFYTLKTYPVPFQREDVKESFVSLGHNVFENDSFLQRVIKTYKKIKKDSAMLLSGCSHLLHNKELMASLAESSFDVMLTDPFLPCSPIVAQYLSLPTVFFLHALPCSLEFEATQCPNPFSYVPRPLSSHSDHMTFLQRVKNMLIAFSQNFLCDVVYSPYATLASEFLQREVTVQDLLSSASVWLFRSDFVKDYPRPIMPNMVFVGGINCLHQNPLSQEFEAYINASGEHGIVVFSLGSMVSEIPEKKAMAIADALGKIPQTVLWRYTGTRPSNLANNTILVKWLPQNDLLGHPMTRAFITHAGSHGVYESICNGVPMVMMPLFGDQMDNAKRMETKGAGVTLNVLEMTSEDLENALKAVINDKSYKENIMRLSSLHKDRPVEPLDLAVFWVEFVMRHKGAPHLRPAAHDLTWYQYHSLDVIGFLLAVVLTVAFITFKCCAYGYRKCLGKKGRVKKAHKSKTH
The data set is described as follows: Drug metabolism assessed as recombinant human C-terminal His-tagged UGT1A1-mediated 16-epiestriol-3-glucuronide formation after 15 to 60 mins by Michaelis-Menten equation analysis in presence of UDPGA. The conditions noted are these: recombinant enzyme.

Data set [3] concerns the target T3, UDP-glucuronosyltransferase 1A8 (Homo sapiens, UniProt Q9HAW9).
T3 sequence (Q9HAW9 whole entry): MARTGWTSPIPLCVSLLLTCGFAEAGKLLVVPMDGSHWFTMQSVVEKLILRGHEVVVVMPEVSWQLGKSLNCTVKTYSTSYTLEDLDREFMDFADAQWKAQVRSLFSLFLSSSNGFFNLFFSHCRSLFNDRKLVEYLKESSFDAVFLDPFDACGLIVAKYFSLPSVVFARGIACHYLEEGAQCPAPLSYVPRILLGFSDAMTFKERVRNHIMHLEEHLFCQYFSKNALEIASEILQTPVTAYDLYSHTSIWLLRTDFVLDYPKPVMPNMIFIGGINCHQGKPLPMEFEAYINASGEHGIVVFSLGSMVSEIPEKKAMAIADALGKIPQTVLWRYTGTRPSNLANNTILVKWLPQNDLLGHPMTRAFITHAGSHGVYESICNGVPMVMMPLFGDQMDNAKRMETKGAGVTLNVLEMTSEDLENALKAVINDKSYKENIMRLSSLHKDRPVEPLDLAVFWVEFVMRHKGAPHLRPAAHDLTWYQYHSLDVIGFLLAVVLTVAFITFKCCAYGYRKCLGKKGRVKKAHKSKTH
The data set is described as follows: Drug metabolism assessed as recombinant human C-terminal His-tagged UGT1A8-mediated estradiol-3-glucuronide formation at 200 uM after 15 to 60 mins by HPLC analysis in presence of UDPGA. The conditions noted are these: recombinant enzyme. The method, boiled down:
as §1

The target of data set [4] is T1, UDP-glucuronosyltransferase 2A1. The data set is described as follows: Drug metabolism assessed as recombinant human C-terminal His-tagged UGT2A1-mediated estradiol-3-glucuronide/estradiol-17-glucuronide formation at 200 uM after 15 to 60 mins by HPLC analysis in presence of UDPGA. The conditions noted are these: recombinant enzyme. The gist of the method:
as §1

The subject of another data set is Liver microsome. The data set is described as follows: Drug metabolism in human liver microsomes assessed as 17-epiestriol-3-glucuronide formation after 15 to 60 mins by Michaelis-Menten equation analysis in presence of UDPGA. The gist of the method: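 Pooled human liver microsomes (30 donors), 0.5 or 10 µg, with alamethicin at 5% of total protein. Incubated with 50 mM phosphate pH 7.4, 10 mM MgCl₂, 5 mM UDPGA and 10% DMSO for 15–60 min at 37°C. Each glucuronide regioisomer quantified by HPLC, in triplicate, with substrate consumption at or below 10%.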
A general note: Liver microsomes are a subcellular fraction often used to study metabolism.

Data set [5] deals with T4, UDP-glucuronosyltransferase 2B15 (Homo sapiens, UniProt P54855).
T4 sequence (P54855 whole entry): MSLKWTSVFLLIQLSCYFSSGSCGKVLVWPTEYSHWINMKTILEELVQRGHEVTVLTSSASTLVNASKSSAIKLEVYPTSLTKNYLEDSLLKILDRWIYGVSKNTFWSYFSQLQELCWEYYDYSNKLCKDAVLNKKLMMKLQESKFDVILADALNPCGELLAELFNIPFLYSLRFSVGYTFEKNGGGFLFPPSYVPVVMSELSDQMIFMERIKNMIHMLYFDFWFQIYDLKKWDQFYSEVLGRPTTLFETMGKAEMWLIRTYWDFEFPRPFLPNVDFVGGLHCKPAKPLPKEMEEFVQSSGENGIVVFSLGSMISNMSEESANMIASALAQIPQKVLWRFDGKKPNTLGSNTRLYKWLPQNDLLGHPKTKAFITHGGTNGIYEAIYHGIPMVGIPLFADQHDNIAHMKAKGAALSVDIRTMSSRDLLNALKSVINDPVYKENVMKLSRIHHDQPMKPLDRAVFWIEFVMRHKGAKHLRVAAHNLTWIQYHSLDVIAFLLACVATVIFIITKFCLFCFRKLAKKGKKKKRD
The data set is described as follows: Drug metabolism assessed as recombinant human C-terminal […]-mediated 17-epiestriol-3-glucuronide formation at 200 uM after 15 to 60 mins by HPLC analysis in presence of UDPGA. The conditions noted are these: recombinant enzyme.

We go through 4 compounds from ChEMBL document CHEMBL3525985, “Regiospecificity and stereospecificity of human UDP-glucuronosyltransferases in the glucuronidation of estriol, 16-epiestriol, 17-epiestriol, and 13-epiestradiol” (Drug Metab Dispos, 2013).

A word on the Km: it is the concentration of substrate that gives half-maximal velocity. As usually defined, the Vmax is the rate approached at saturating substrate.

Turning to `C[C@@]12CC[C@@H]3c4ccc(O)cc4CC[C@H]3[C@@H]1CC[C@@H]2O`, the Drug metabolism entry in data set [1] is reported as “metabolite_detected”.

On to `C[C@]12CC[C@@H]3c4ccc(O)cc4CC[C@H]3[C@@H]1C[C@H](O)[C@@H]2O` [EPIESTRIOL], for which, in data set [2], the Drug metabolism came to 0.5 pmol/min/mg.

For the compound `C[C@]12CC[C@@H]3c4ccc(O)cc4CC[C@H]3[C@@H]1CC[C@@H]2O` [ESTRADIOL], the Drug metabolism entry in data set [3] and in data set [4] was “metabolite_detected” in each case.

`C[C@]12CC[C@@H]3c4ccc(O)cc4CC[C@H]3[C@@H]1C[C@@H](O)[C@H]2O`: in the data set with Liver microsome, the Km is 380 µM and the Vmax is reported as 805 pmol/min/mg. Besides, the Drug metabolism result in data set [5] was “metabolite_detected”.
